NR2E3 ag-1 = inhibitors of NR2E3-RetCOR corepressor binding, primary screen, NR2E3 agonist project, biochemical, TR-FRET, GST-NR2E3, biotin-RetCOR. Photoreceptor-specific nuclear receptor (Homo sapiens), Q9Y5X4. 1536-well. inhibition of corepressor binding, % at 4.78 µM. 320,000 compounds, 0.12% hits;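 active = percent inhibition above the cutoff of mean plus 3 SD of all tested compounds, set per screening campaign, cut at about 20% in these data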;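 note: 0% = DMSO wells and 100% = biotin wells as full block of FRET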
Target sequence (Q9Y5X4 whole entry, looked up): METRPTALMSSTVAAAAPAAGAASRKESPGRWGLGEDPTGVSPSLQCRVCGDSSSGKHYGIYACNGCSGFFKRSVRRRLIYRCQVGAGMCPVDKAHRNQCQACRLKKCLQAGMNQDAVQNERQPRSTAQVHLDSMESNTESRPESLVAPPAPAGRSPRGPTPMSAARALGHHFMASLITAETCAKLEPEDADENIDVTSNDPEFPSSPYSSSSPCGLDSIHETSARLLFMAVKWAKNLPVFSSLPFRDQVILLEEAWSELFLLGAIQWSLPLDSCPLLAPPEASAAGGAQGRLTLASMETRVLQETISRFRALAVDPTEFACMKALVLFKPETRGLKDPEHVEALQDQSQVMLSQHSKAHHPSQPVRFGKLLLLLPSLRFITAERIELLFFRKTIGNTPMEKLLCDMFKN
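System: GST-tagged NR2E3 plus biotinylated RetCOR corepressor; Buffer or medium: pH 7.5 Tris-based buffer; Probe or stimulus: RetCOR corepressor, biotinylated, 7 nM; Doses: compound at 4.8 µM, single dose; Schedule: 5 h incubation at 4 °C; Technique: time-resolved FRET; Evaluation: percent inhibition of TR-FRET ratio; Replication: one well per compound, singlicate testing.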
NR2E3 ag-2 = NR2E3 agonists in two-hybrid cells, primary screen, cell-based, luminescence, CHO-S, Gal4-NCOR/VP16-NR2E3; Photoreceptor-specific nuclear receptor (Homo sapiens), Q9Y5X4; luciferase; inhibition of corepressor binding, % at 3.98 µM; 360,000 compounds, 0.35% hits; AID 602229, 2012;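 active = inhibition above the mean of all tested compounds plus 3 SD, cut at about 70% in these data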;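 note: 0% = DMSO with NR2E3 transfected cells and 100% = cells lacking NR2E3 construct; higher means lower luciferase signal from less NR2E3 corepressor binding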
PG9 binder = binders of HIV-1 gp120 antibody PG9, primary screen, biochemical, TR-FRET; HIV-1 gp120 / PG9 antibody interaction; TR-FRET gp120-PG9 antibody binding; inhibition, % at 6.7 µM; 360,000 compounds, 0.43% hits; AID 624416, 2012; in the data active = inhibition above about 8.5%
NR1D1 modulator = modulators of Rev-erb alpha DNA binding, primary screen, biochemical, FITC-DNA, fluorescence polarization, uHTS; Rev-erbα–FITC-DNA binding, 90 min; activity, % at 10 µM; 370,000 compounds, 0.79% hits; AID 1259318, 2017;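 active = activity above about 14%, limit read from the data; passing the limit was not always enough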;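 note: 0% = DMSO wells with 35 nM protein and 100% = DMSO wells with 750 nM protein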
NR2E3 ag conf = NR2E3 agonist confirmation in cells, cell-based, luminescence, CHO-S two-hybrid | shares compounds with NR2E3 ag-2 | AID 624378, 2012 | CHO-S mammalian two-hybrid NR2E3-NCOR, luciferase luminescence | 2,300 compounds, 51% hits | inhibition, % at 3.98 µM;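 active = average inhibition above a cutoff equal to the mean inhibition of all tested compounds plus one SD, cut at about 70% in these data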;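 note: 0% = DMSO in NR2E3 cells and 100% = DMSO in cells lacking NR2E3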
GAL4-VP16 luc = GAL4-VP16 reporter modulators, confirmation, counter-screen for NR2E3 agonist project, cell-based, luminescence, CHO-S, high throughput | shares compounds with NR2E3 ag-2 | CHO-S GAL4-VP16 luciferase reporter | inhibition, % at 3.98 µM | 2,300 compounds, 29% hits | AID 624379, 2012;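 active = mean inhibition above a cutoff equal to the average over all tested compounds plus one standard deviation, cut at about 70% in these data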;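 note: luciferase from a UAS reporter driven by GAL4-VP16 transactivation; 0% = DMSO with VP16-transfected cells and 100% = DMSO with cells lacking VP16; higher means less reporter light so more repression of VP16 activity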
* marks the source's active call; other numbers are inactive results. The list is not random: actives were taken first. Their share in the collection is about 1.4%.

For CCOC(=O)N1CCC(NC(=O)CSCc2nc(-c3ccc(OCC)cc3)oc2C)CC1 the results were NR2E3 ag-1 -3, NR2E3 ag-2 60, PG9 binder -2, NR1D1 modulator -7, NR2E3 ag conf 43 and GAL4-VP16 luc 33.
`CN1C(=O)C(C)(C)c2cc(S(=O)(=O)N3CCCC(C(=O)NCc4ccc(Cl)cc4)C3)ccc21` (centres undefined) gave NR2E3 ag-1 -2, NR2E3 ag-2 -33, PG9 binder 0 and NR1D1 modulator 9.
Screening CCOc1ccc(/C=N/NC(=O)Cc2csc(Nc3cccc(C(F)(F)F)c3)n2)cc1 returned NR2E3 ag-1 3, NR2E3 ag-2 9, PG9 binder -2 and NR1D1 modulator 1.
COc1ccc(CCNc2ncnc3[nH]ncc23)cc1OC was read as NR2E3 ag-1 -1, NR2E3 ag-2 -21, PG9 binder 1 and NR1D1 modulator 2.
Screening O=C(O)C1CSC(c2ccccc2)N1C(=O)c1ccco1 (centres undefined) returned NR2E3 ag-1 4, NR2E3 ag-2 12, PG9 binder 1 and NR1D1 modulator -1.
`N#CC1=C(N)NC(=S)C(C(N)=O)C1c1ccccc1F` (centres undefined) gave NR2E3 ag-1 -2, NR2E3 ag-2 11, PG9 binder -1 and NR1D1 modulator -2.
`Nc1ccc(S(=O)(=O)NNC(=O)C(=O)NNc2ccccc2)cc1` gave NR2E3 ag-1 7, NR2E3 ag-2 61, PG9 binder -1, NR1D1 modulator -5, NR2E3 ag conf 51 and GAL4-VP16 luc 30.
`CSc1nc2c([nH]1)c(=S)n(C)c(=O)n2C` gave NR2E3 ag-2 33, PG9 binder -4 and NR1D1 modulator -4.
For COc1cccc(N2CCN(C(=O)c3ccc(CS(=O)c4ccccc4Cl)o3)CC2)c1 (centres undefined) the results were NR2E3 ag-1 0, NR2E3 ag-2 48, PG9 binder 0, NR1D1 modulator 1, NR2E3 ag conf 16 and GAL4-VP16 luc 16.
For Cc1sc(NC(=O)/C=C/c2ccc3c(c2)OCO3)nc1-c1ccccc1 the results were NR2E3 ag-1 5, NR2E3 ag-2 57, PG9 binder -2, NR1D1 modulator 7, NR2E3 ag conf 85* and GAL4-VP16 luc 31.
Screening CN(CC(=O)Nc1ccccc1C(=O)NC1CC1)Cc1ccccc1F returned NR2E3 ag-2 2, PG9 binder 0 and NR1D1 modulator -1.
Screening CCCNC(=O)C(CC)NC(=O)c1ccc(C#N)cc1 (centres undefined) returned NR2E3 ag-1 5, NR2E3 ag-2 1, PG9 binder -2 and NR1D1 modulator 5.
Screening CCc1[nH]nc(C(=O)NC2CCCc3c2cnn3-c2cc(C)cc(C)c2)c1C (centres undefined) returned NR2E3 ag-1 2, NR2E3 ag-2 61, PG9 binder 0, NR1D1 modulator -3, NR2E3 ag conf 54 and GAL4-VP16 luc -8.
Screening Cn1c(=O)[nH]c(=O)c2c1nc(Sc1ncccn1)n2CCCc1ccccc1 returned NR2E3 ag-1 0, NR2E3 ag-2 -18, PG9 binder -1 and NR1D1 modulator 1.
Screening S=c1[nH]nc(-c2cc(-c3ccsc3)n[nH]2)n1-c1cccc2ccccc12 returned NR2E3 ag-1 2, NR2E3 ag-2 49, PG9 binder 2, NR1D1 modulator -3, NR2E3 ag conf 18 and GAL4-VP16 luc -17.
`COc1ccc(/C=C2\SC(=O)N(CCCC(=O)Nc3ccc(C(=O)O)cc3)C2=O)cc1` gave NR2E3 ag-2 88*, PG9 binder -1, NR1D1 modulator -1, NR2E3 ag conf 85* and GAL4-VP16 luc 92*.
Screening O=c1cc(N2CCN(c3cccc(Cl)c3)CC2)[nH]c(=O)n1C1CCCCC1 returned NR2E3 ag-1 0, NR2E3 ag-2 57, PG9 binder -1, NR1D1 modulator 19, NR2E3 ag conf 93* and GAL4-VP16 luc 28.
Screening COCCn1c(N)c(N(Cc2ccccc2)C(=O)c2ccc3ccccc3c2)c(=O)[nH]c1=O returned NR2E3 ag-1 -1, NR2E3 ag-2 16, PG9 binder 1 and NR1D1 modulator 5.
For Cc1ccc(OCC(=O)N2N=C(C(F)(F)F)CC2(O)C(C)(C)C)cc1C (centres undefined) the results were NR2E3 ag-1 3, NR2E3 ag-2 51, PG9 binder 0, NR1D1 modulator 0, NR2E3 ag conf 59 and GAL4-VP16 luc 47.
`CCc1ccc(S(=O)(=O)Nc2cc3c(cc2C)n(C)c(=O)n3C)cc1` gave NR2E3 ag-1 1, NR2E3 ag-2 98*, PG9 binder 2, NR1D1 modulator -1, NR2E3 ag conf 83* and GAL4-VP16 luc 69.
For Cc1cccc(-c2cccc3c4c([nH]c23)[C@@H]2C[C@H](N(C)C(=O)c3ccco3)[C@H]([C@H](C)O)C(=O)N2CC4)c1 the results were NR1D1 modulator 4.
For Cc1cc(C(F)F)n2nc(C(=O)Nc3cccc(S(=O)(=O)N4CCOCC4)c3)nc2n1 the results were NR2E3 ag-1 -3, NR2E3 ag-2 -1, PG9 binder 0 and NR1D1 modulator -8.
For COc1cnc(-c2ccccn2)nc1Sc1ccc(F)cc1 the results were NR2E3 ag-1 2, NR2E3 ag-2 67, PG9 binder -2, NR1D1 modulator -1, NR2E3 ag conf 29 and GAL4-VP16 luc -8.
For Clc1cc2cccnc2c2ncccc12 the results were NR2E3 ag-1 1, NR2E3 ag-2 83*, PG9 binder 0, NR1D1 modulator 4, NR2E3 ag conf 95* and GAL4-VP16 luc 12.
Screening CC1=C(C(=O)NCCc2ccc(C)cc2)C2(CCC(C)CC2)OC1=O (centres undefined) returned NR2E3 ag-1 -2, NR2E3 ag-2 0, PG9 binder 1 and NR1D1 modulator 6.
`O=c1c(Br)ccc(Br)cc1Br` gave NR2E3 ag-2 71*, PG9 binder 0, NR1D1 modulator 2, NR2E3 ag conf 100* and GAL4-VP16 luc 46.
OCC1OC(n2ccc3c2ncn2ncnc32)C(O)C1O (centres undefined) was read as NR2E3 ag-2 57, PG9 binder -3, NR1D1 modulator 5, NR2E3 ag conf 7 and GAL4-VP16 luc 13.
Screening COC(=O)CCCNC(=O)CC1C(=O)NCCN1Cc1ccoc1 (centres undefined) returned NR2E3 ag-1 4, NR2E3 ag-2 15, PG9 binder 0 and NR1D1 modulator -5.

Compound activity: PubChem, several laboratories
